According to PubChem BioAssay:
Activity calls are given as the source filed them.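 The calls were made as follows, unless noted: active = compounds giving at least 50% inhibition in the cell-based MKP-3 phosphatase rescue imaging test; inactive = the rest.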

What was measured:
[1] = inhibitors of TNFa-induced NFkB p65 translocation, primary screen, imaging, HUVEC, MLSMR starter and 10KST1 sets (AID 438;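 active = inhibition above 20% together with a positive visual image hit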;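 also: compound added about 3h40 before a 20 min TNFalpha stimulation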;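 as to inhibition: signal is the nuclear over cytoplasmic p65 intensity ratio per well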); conditions: HUVEC TNFa-induced p65 nuclear translocation; cell count: measured here: nuclei count (cytotoxicity indicator), at 2.08 µM; inhibition: at 2 µM, stronger effect = higher value, 0% TNFa-plus-vehicle, 100% no-TNFa wells
[2] = inhibitors of E-selectin induction by TNFa, primary screen, imaging, HUVEC, immunofluorescence, MLSMR starter and 10KST1 sets (AID 487;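 active = visually confirmed hit in the image check and inhibition above 20%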;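 as to inhibition: signal is fraction of cell area covered by stained E-selectin grains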;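 as to nuclei count: 100% = median nuclei count of all wells on the same plate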); conditions: HUVEC TNFalpha-induced E-selectin immunofluorescence imaging, at 2 µM; inhibition: stronger effect = higher value; nuclei count: measured here: cell number, toxicity
[3] = DUSP6 inhibitors restoring Erk phosphorylation by chemical complementation, primary imaging in DUSP6-transfected HeLa (AID 609); conditions: HeLa MKP-3 transfected, phospho-Erk imaging KS statistic, at 10 µM, cells stimulated with TPA for 15 min;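 as to inhibition: phospho-Erk level distribution per well compared with pooled transfected vehicle control wells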
[4] = biological target: Dual specificity protein phosphatase 6 (Homo sapiens) (UniProt Q16828); assay: as above; conditions: HeLa MKP-3 transfected, phospho-Erk imaging KS statistic; at 10 µM; stronger effect = higher value; cells stimulated with TPA for 15 min
Chain of Dual specificity protein phosphatase 6 (Homo sapiens) (Q16828 whole entry, looked up): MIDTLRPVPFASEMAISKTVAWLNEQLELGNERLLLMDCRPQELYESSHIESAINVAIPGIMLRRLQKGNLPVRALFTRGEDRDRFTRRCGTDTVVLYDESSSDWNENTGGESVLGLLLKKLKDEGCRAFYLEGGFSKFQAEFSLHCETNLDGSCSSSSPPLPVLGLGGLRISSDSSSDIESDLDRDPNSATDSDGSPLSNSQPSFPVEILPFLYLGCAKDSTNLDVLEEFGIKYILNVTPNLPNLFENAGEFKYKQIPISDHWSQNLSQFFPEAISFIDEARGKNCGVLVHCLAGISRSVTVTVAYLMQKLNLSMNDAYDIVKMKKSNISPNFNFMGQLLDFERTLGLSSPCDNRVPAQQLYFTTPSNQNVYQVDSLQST

[5] = biological target: Voltage-gated potassium channel subunit beta-2 (Rattus norvegicus) (UniProt P62483); assay: KvBeta enzyme negative modulators, primary screen, biochemical, NADPH fluorescence (AID 622;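 active = fluorescence slope higher than the sample average by over 3 SD, cut at about -0.22 in these data, passing the limit was not always enough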;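 also: slope of raw intensity against log time taken from 70 to 1610 s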); conditions: recombinant KvBeta, 4-cyanobenzaldehyde reduction, at 10 µM, stronger effect = higher value
Chain of Voltage-gated potassium channel subunit beta-2 (Rattus norvegicus) (P62483 whole entry, looked up): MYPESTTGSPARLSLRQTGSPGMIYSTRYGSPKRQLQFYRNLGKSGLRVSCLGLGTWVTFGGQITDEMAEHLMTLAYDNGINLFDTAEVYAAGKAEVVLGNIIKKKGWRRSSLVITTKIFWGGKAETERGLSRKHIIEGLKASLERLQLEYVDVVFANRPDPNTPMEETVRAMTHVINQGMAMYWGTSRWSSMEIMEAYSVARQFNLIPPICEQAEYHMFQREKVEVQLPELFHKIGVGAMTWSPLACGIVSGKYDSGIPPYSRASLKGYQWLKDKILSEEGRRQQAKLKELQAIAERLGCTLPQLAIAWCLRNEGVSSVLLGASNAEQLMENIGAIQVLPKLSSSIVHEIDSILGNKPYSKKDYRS

[6] = biological target: Voltage-gated potassium channel subunit beta-2 (Rattus norvegicus) (UniProt P62483); assay: KvBeta positive modulators, primary screen, biochemical, NADPH fluorescence (AID 623;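 active = NADPH fluorescence slope more negative than the mean of all samples by about 3 SD, 99.7% confidence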;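 also: fluorescence intensity change per second fitted from 20 to 320 s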); conditions: Recombinant KvBeta, NADPH fluorescence decrease slope, 10 min; at 10 µM; stronger effect = lower value
[7] = biological target: Alpha-2C adrenergic receptor (Homo sapiens) (UniProt P18825); assay: modulators of alpha2C/GIRK thallium flux, primary screen, cell-based, HEK293 alpha2C/GIRK1/2 (AID 624;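 active = fluorescence slope after compound addition differing from the mean of all screened samples at 99.7% confidence, in either direction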;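 also: slope of fluorescence ratio to pre-addition baseline per second over 15 to 24 s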); conditions: thallium flux BTC fluorescence, at 10 µM, actives lie on both sides
Chain of Alpha-2C adrenergic receptor (Homo sapiens) (P18825 whole entry, looked up): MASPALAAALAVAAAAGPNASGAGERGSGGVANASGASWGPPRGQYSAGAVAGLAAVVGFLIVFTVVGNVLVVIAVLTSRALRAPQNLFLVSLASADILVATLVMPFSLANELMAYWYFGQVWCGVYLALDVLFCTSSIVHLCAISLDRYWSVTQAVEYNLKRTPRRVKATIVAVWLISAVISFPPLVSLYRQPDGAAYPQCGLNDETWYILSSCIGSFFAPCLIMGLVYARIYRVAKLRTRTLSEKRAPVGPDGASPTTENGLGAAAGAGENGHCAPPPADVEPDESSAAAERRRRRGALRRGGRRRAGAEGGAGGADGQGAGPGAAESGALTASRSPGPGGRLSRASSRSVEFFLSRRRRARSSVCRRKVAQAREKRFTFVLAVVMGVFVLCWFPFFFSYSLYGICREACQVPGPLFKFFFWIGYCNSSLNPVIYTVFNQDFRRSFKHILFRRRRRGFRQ

[8] = inhibitors of larval lipid processing in zebrafish, primary screen, whole organism, PED6 fluorescence, gall bladder and intestine (AID 686;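 active = a full or partial loss of lipid-probe fluorescence in the fish gall bladder, intestine or both, judged by eye; inactive = no fluorescence loss, or compound toxic to the fish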;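 also: larvae 5 to 7 days old with five fish per well; signal comes from phospholipase A2 cleavage of quenched PED6 carried via bile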); conditions: Zebrafish larvae PED6 lipid processing, fluorescence scoring; screened at 20 µM (by protocol)
Summary of the method: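 Incubation: overnight exposure of larvae to compound plus PED6 / Test system: live zebrafish larvae aged 5-7 days, whole organism / Amount: 5 larvae per well / Read-out basis: visual per-well fluorescence inhibition score / Signal: visual fluorescence microscopy scoring of gall bladder, gut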

[9] = inhibitors of Chlamydomonas gravitaxis, primary screen, whole organism, Chlamydomonas reinhardtii, WT vs cilia-less mutant, absorbance, 96-well (AID 463189;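 active = inhibition at or above 50% relative to wild type and mutant plate controls; inactive = inhibition below 50%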;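 also: 0% = wild type cc124 cells in DMSO and 100% = ciliumless bld1 mutant cells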); conditions: OD600 absorbance, 2 days, at 10 µM, stronger effect = higher value
[10] = measured here: cell density z-score
[11] = measured here: nuclear c-Myc green intensity z-score
[12] = measured here: nuclear pErk red intensity z-score, stronger effect = higher value

Row | Compound | cell count [1] | inhibition [1] | inhibition [2] | nuclei count [2] [%] | z-score [3, 10] | z-score [3, 11] | z-score [3, 12] | inhibition [4] | fluorescence slope [5] | NADPH fluorescence slope [6] | slope [7] | outcome [8] | inhibition [9]
1 | c1ccc(OCc2nn3c(-c4ccco4)nnc3s2)cc1 | 654 | 3.2% (inactive) | -139% (inactive) | 156 | 2.72 | -1.05 | -0.302 | 11.9% (inactive) | -0.417 (inactive) | -0.000108 (inactive) | 0.00597 (inactive) | inactive | 7.84% (inactive)
2 | COc1ccc(Nc2oc(-c3cccs3)nc2C#N)cc1 | 383 | 2.9% (inactive) | -134% (inactive) | 142 | 1.97 | -0.949 | -1.32 | 15% (inactive) | -0.352 (inactive) | -1.7e-05 (inactive) | 0.00524 (inactive) | inactive | 16% (inactive)
3 | Nc1ccc2ncccc2c1N | 537 | -10% (inactive) | -47.1% (inactive) | 103 | 0.673 | 1.61 | 0.017 | -9.66% (inactive) | -0.517 (inactive) | -2.1e-05 (inactive) | 0.0034 (inactive) | inactive | -1.57% (inactive)
4 | COc1ccc2c(c1OC)C(=O)N1c3ccccc3SC21 (stereo not drawn) | 540 | -6% (inactive) | -54.8% (inactive) | 205 | -1.05 | 0.152 | 0.534 | 2.46% (inactive) | -0.361 (inactive) | 1.2e-05 (inactive) | 0.00516 (inactive) | inactive | 20.5% (inactive)
5 | CCN(CC)CCNC(=O)c1ccccc1N | 521 | -17.4% (inactive) | -314% (inactive) | 187 | 0.845 | 0.248 | 0.636 | -8.95% (inactive) | -0.463 (inactive) | -0.000132 (inactive) | 0.00488 (inactive) | inactive | -5.26% (inactive)
6 | Cc1nc2sc3c(c2c(=O)o1)CC(C)(C)OC3 | 555 | -9.6% (inactive) | 23.7% (inactive) | 115 | 0.476 | 1.45 | -1.12 | 7.7% (inactive) | -0.461 (inactive) | -1.1e-05 (inactive) | 0.0057 (inactive) | inactive | -15.1% (inactive)
7 | CC(=O)C1=C(O)C(=O)N(c2cccc(C(=O)O)c2)C1c1ccccc1F (stereo not drawn) | 545 | -2.4% (inactive) | -73.9% (inactive) | 156 | -0.336 | 0.7 | 0.539 | -9.66% (inactive) | -0.505 (inactive) | -4.6e-05 (inactive) | 0.00649 (inactive) | inactive | 3.92% (inactive)
8 | CCN=C1SC(C(=O)Nc2ccc(Cl)c(Cl)c2)CC(=O)N1CC (stereo not drawn) | 388 | -0.4% (inactive) | -56.6% (inactive) | 133 | 1.74 | -1.1 | -1.57 | 7.42% (inactive) | -0.423 (inactive) | -0.000131 (inactive) | 0.00577 (inactive) | inactive | 0.946% (inactive)
9 | COc1ccc(CNC(=O)c2c(C)cc(=O)oc2C)cc1OC | 446 | 1.8% (inactive) | -121% (inactive) | 167 | 0.057 | 0.328 | 1.22 | -1.12% (inactive) | -0.427 (inactive) | -4.8e-05 (inactive) | 0.00518 (inactive) | inactive | -7.01% (inactive)
10 | CCN(CC)C(=O)CN(C#N)c1nc(NC(C)C)nc(NC(C)C)n1 | 594 | 5.2% (inactive) | -48.7% (inactive) | 173 | 0.0403 | 2.22 | -0.0328 | 5.65% (inactive) | -0.213 (inactive) | 8.9e-06 (inactive) | 0.00592 (inactive) | inactive | 31.8% (inactive)
11 | O=C(c1coc(=O)c(Br)c1)N1CCCc2ccccc21 | 384 | -0.8% (inactive) | -39.7% (inactive) | 134 | -0.336 | -1.15 | 0.12 | 3.42% (inactive) | -0.437 (inactive) | -8e-05 (inactive) | 0.00466 (inactive) | inactive | 36.5% (inactive)
12 | CSc1nc(Oc2ccc(=O)[nH]n2)nc(N(C)C)n1 | 619 | -0.7% (inactive) | -20.1% (inactive) | 148 | -0.384 | -0.165 | 1.66 | -2.69% (inactive) | -0.314 (inactive) | 2.2e-06 (inactive) | 0.00466 (inactive) | inactive | 9.17% (inactive)
13 | CSc1nc(N)nc(SCC(=O)OC(C)C)c1C#N | 394 | -11.8% (inactive) | -26.4% (inactive) | 76.9 | -1.22 | -0.698 | -1.26 | 0.671% (inactive) | -0.371 (inactive) | 5e-05 (inactive) | 0.00629 (inactive) | inactive | 72.2% (active)
14 | Cn1ncc(N=Cc2ccccc2O)c1C(=O)Nc1ccccc1 | 635 | -3.8% (inactive) | -20.9% (inactive) | 140 | -0.0255 | 0.841 | 1.17 | 4.25% (inactive) | -0.5 (inactive) | -0.000122 (inactive) | 0.00441 (inactive) | inactive | 0.038% (inactive)
15 | CCCCc1c(C)nn(-c2nnc3c4ccccc4n(C)c3n2)c1C | 575 | -12.6% (inactive) | -37.2% (inactive) | 161 | -0.575 | 2.07 | -0.403 | 7.73% (inactive) | -0.48 (inactive) | -5.6e-05 (inactive) | 0.00441 (inactive) | inactive | 21.4% (inactive)
16 | Cc1ccc2[nH]c(CCN(C)C)c(CC#N)c2c1 | 564 | 4.9% (inactive) | -74.2% (inactive) | 206 | -1.01 | -0.567 | 1.52 | 18.6% (inactive) | -0.364 (inactive) | -2.8e-05 (inactive) | 0.0055 (inactive) | inactive | 10.4% (inactive)
17 | CC(C(=O)N1CCCCC1)N1C(=O)c2ccccc2C1=O (stereo not drawn) | 352 | -17.2% (inactive) | -54% (inactive) | 122 | 2.3 | -0.711 | -0.781 | 17.5% (inactive) | -0.452 (inactive) | -0.000116 (inactive) | 0.00537 (inactive) | inactive | 10.7% (inactive)
18 | CCOC(=O)C1=C(C)NC(=O)NC1c1ccc2c(c1)OCO2 (stereo not drawn) | 603 | -9.5% (inactive) | -11.9% (inactive) | 154 | 0.562 | 0.385 | -0.648 | -13.3% (inactive) | -0.387 (inactive) | -7.4e-05 (inactive) | 0.00581 (inactive) | inactive | -6.75% (inactive)
19 | N#Cc1ccc(-c2cccnc2)nc1SCC(=O)Nc1sc2c(c1C#N)CCC2 | 539 | -25.4% (inactive) | -101% (inactive) | 144 | 0.414 | 0.682 | 0.527 | -9.66% (inactive) | -0.501 (inactive) | -5.3e-05 (inactive) | 0.00453 (inactive) | inactive | -0.076% (inactive)
20 | CC(C)C1C(C#N)=C(N)Oc2n[nH]c(C(C)(C)C)c21 (stereo not drawn) | 391 | -8.2% (inactive) | -118% (inactive) | 157 | 0.159 | 1.21 | -1.21 | -2.91% (inactive) | -0.429 (inactive) | -4.6e-05 (inactive) | 0.00626 (inactive) | inactive | -1.5% (inactive)
21 | COC(=O)CSC1=C(C#N)C(=O)NC2(CCCCC2)S1 | 573 | -10.7% (inactive) | -35.3% (inactive) | 154 | -0.563 | 0.765 | 0.767 | -11.5% (inactive) | -0.493 (inactive) | -4.7e-05 (inactive) | 0.00592 (inactive) | inactive | -6.72% (inactive)
